For data set [1] the following is noted: cited from earlier work.
In data set [2] the target is T1, CaM (Homo sapiens, UniProt P0DP23). The data set can be described thus: Isothermal titration calorimetry. Conditions: 10 mM MOPS, 2 mM CaCl2, 100 mM NaCl, pH 7.4, 30 °C. In kind it is binding.
Data set [3] has as its system D/A-CaM (donor/acceptor-labeled CaM). Briefly: FRET measurements using D/A-CaM. In kind it is binding. The settings on record: compared with CaMKII-derived peptide; calcium-containing buffer, pH 7.4.
Another data set in a line: Solubility. In kind it is physicochemical.
Data set [4] deals with 15N-labeled Ca^2+-loaded CaM. Briefly: 1H,15N-HSQC NMR titration of 15N-labeled CaM. In kind it is binding. Conditions: Ca^2+-CaM, 310 K.
Data set [5] has as its target CaM (I-CaM, IAEDANS-labeled CaM-K75C) (Homo sapiens, UniProt P0DP23, K76C). Briefly: I-CaM fluorescence titration of water-soluble peptides. The settings on record: 0.1 mM CaCl2 versus 0.3 mM EDTA. The class given is binding.
A further data set can be described thus: Collisional fluorescence. In kind it is binding. Conditions: pH 7.4.
Data set [6] addresses T1, CaM. Briefly: CaM titration to TMR-CLS liposomes, TMR fluorescence. The class given is binding. Conditions: pH 7.4; for association with CaM in 15% POPS liposomes: 15% POPS / 85% POPC liposomes, absence and presence of calcium.
The target of data set [7] is T1, CaM. Briefly: Overall affinity of CaM for L-selectin cytoplasmic domain. The class given is binding. Conditions: phosphatidylserine content mimics that in the inner leaflet of the cell plasma membrane.
The target in the next data set is I-CaM (Homo sapiens, UniProt P0DP23, K76C). The data set can be described thus: I-CaM titration to CLS liposomes, Trp315 to IAEDANS energy transfer. The class given is binding. An outline of the steps: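 Unlabelled CLS (30 nM) in liposomes was titrated with IAEDANS-labelled cysteine-mutant CaM. Its concentration came from IAEDANS absorbance. Buffer was 10 mM MOPS, 100 mM NaCl, pH 7.4, with 0.3 mM EDTA or 1 mM CaCl2, at 20 °C. Excitation was 295 nm, and Trp quenching was read at 333 nm. Spectra were averaged over 3 scans and corrected with empty liposomes. Kd came from a hyperbolic fit.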

A short description of data set [8]: Far-UV CD spectroscopy in liposomes. The class given is physicochemical. The settings on record: 1 mM MOPS, pH 7.4, 20 °C. An outline of the steps: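 CLS reconstituted into large unilamellar vesicles (extruded, 400-nm filter) at about 10 μM in 1 mM MOPS, pH 7.4. Far-UV spectra (190–260 nm) were taken in a 0.1-cm cuvette at 20 °C with 0.2 nm steps and 10 scans each, corrected against empty liposomes. CLS content was measured by Trp emission after dissolving in 2% SDS, against a standard curve.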

Entries after “also recorded” stand apart in the source; their conditions may differ. No end group written: not given here. *: point of attachment. X1 = CN(C)c1ccc2c(-c3ccc(N4C(=O)CC(*)C4=O)cc3C(=O)[O-])c3ccc(N(C)C)cc3[o+]c2c1

For `NCCCCCCNS(=O)(=O)c1cccc2c(Cl)cccc12` [W-7], the “membrane binding and surface potential” value in data set [1] was “directly bind to membrane and alter the electrostatic surface potential”.

With ARRLKKGKKSKRSMNDPY [ARR18], the “N (stoichiometry of binding)” value at CaM [2] (ARR18 316 μM in 10 μl increments into 27.6 μM CaM, one-site model) came out at 0.92±0.05. For the same compound, the “ΔH (enthalpy change per mole of ligand)” value on CaM [2] (ARR18 316 μM into 27.6 μM CaM, one-site model) is -0.77 ± 0.07 kcal/mol. Moreover, at CaM [2] (derived from Ka and ΔH), the “ΔS (entropy change)” value is on record as 21.7 cal/mol·K. In addition, the “conformation of bound CaM” value in [3] is reported as “much more extended conformation”. Besides, the “solubility in water / aqueous solutions” value in the data set “Solubility” is “soluble in water up to millimolar concentration”. In addition, the CaM lobes bound result in data set [4] (10 mM MOPS, 100 mM NaCl, 5 mM CaCl2, pH 6.3) was “binds to both the N- and C-lobes of Ca^2+-CaM”. The “nature of the binary complex” value in data set [4] (saturating concentrations of ARR18, pH 6.3) is “dynamic and exist as an ensemble of interconverting conformers”. For the same compound, the “effect of calcium on association with CaM” value in data set [5] is listed as “calcium does not influence the association of CaM with ARR18”.

For “KLDKSFSMIKEGDYNPLFIPVAVMVTAFSGLAFIIWLARRLKKGKKSKRC(X1)MNDPY [TMR-CLS]”, the “effect of NaNO3 on TMR fluorescence (15% POPS versus POPC liposomes)” value in “Collisional fluorescence” (150 mM NaI, increasing NaNO3, 10 mM MOPS, ex 542 nm, em 575 nm) was “quenched more significantly in 15% POPS liposomes compared to POPC liposomes”. The “association with CaM in 15% POPS liposomes” value on CaM [6] was “does not bind”. Moreover, the “change in TMR fluorescence emission on addition of CaM” value at CaM [6] (15% POPS liposomes, up to 10 μM CaM, 10 mM MOPS, 100 mM NaCl, 1 mM EDTA or 0.1 mM CaCl2) is given as “little change in TMR fluorescence emission”.

Turning to “KLDKSFSMIKEGDYNPLFIPVAVMVTAFSGLAFIIWLARRLKKGKKSKRSMNDPY [CLS]”, at CaM [7], the “interaction with CaM (summary)” value was “undetectable; also recorded: fails to bind”. Moreover, the “location of cytoplasmic domain relative to membrane surface” value in “Collisional fluorescence” (POPC liposomes with 0–15% POPS, 20 °C) is “located closer to the surface of membranes that have higher concentrations of negatively charged lipids”. Also, the “effect of calcium on interaction with CaM” value at I-CaM (CLS in POPC liposomes, CaCl2 versus EDTA) is “independent of calcium ion”. In addition, the “quenching of Trp315 fluorescence by I-CaM” value at I-CaM (unlabeled CLS in 15% POPS liposomes, pH 7.4) was “did not produce a significant quenching of Trp315 fluorescence”. The “association with CaM in 15% POPS liposomes” value at CaM [6] is recorded as “does not associate”. In data set [8] (POPC and 15% POPS liposomes, minima at 208 and 222 nm), the “secondary structure by CD” value is listed as “characteristic of the α-helical secondary structure”. Besides, in data set [8] (ellipticity at 222 nm), the “α-helical content in 15% POPS versus POPC liposome” value is on record as “less α-helical secondary structure in the 15% POPS liposome than in the POPC liposome”. The “solubility in water / aqueous solutions” value in the data set “Solubility” is “not soluble in aqueous solutions”.

(Values after publication PMC3143253 (Journal of molecular biology, 2011).)
